Values joined by “and” are separate entries in the source; they are usually repeats but may differ in a detail not shown here. Identical values can stand only once.
Test system: Fibroblast
Test: Multiplex assay against human fibroblast
Format: toxicity, cell-based
In short: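 Phenotypes for tubulin, mitochondrial mass and membrane permeability are expressed as per cents of healthy-nucleus cells. Cells were stained live at seeding with Hoechst33342, BioTracker Green Microtubule Cytoskeleton Dye, MitoTracker Red and Annexin V Alexa Fluor 680, then imaged after compound addition on a CQ1 microscope at 37°C and 5% CO2. Machine-learning gating in CellPathfinder separated Hoechst high-intensity objects from normal cells, divided normal cells by nuclear state (healthy, pyknosed, fragmented) and divided pyknosed cells into mitotic or apoptotic.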

[1] = 12 h, 1 µM, compound concentration 1 uM
[2] = 12 h, 10 µM, compound concentration 10 uM
[3] = 24 h, 1 µM, compound concentration 1 uM
[4] = 24 h, 10 µM, compound concentration 10 uM
[5] = 48 h, 1 µM, compound concentration 1 uM
[6] = 48 h, 10 µM, compound concentration 10 uM

NCCc1cn(S(=O)(=O)c2c(Cl)nc3sccn23)c2ccccc12.O=C(O)C(=O)O
Population Apoptotic (%) [1]: 45% | Population Fragmented Nuclei (%) [1]: 20% and 34% | Population Healthy Nuclei (%) [1]: 65% and 37% | Population Hoechst High Intensity Objects (%) [1]: 4% and 3% | Population Membrane Permeable-Phenotype (%) [1]: 0% and 13% | Population Mitochondria Different-Phenotype (%) [1]: 5% and 8% | Population Mitotic Cells (%) [1]: 55% and 54% | Population Normal (%) [1]: 95% and 96% | Population Pyknosed Nuclei (%) [1]: 14% and 28% | Population Tubulin-Different-Phenotype (%) [1]: 40% and 62% | Total Cell Count [1]: 146 and 170 | Population Apoptotic (%) [2]: 78% and 57% | Population Fragmented Nuclei (%) [2]: 20% and 24% | Population Healthy Nuclei (%) [2]: 56% and 44% | Population Hoechst High Intensity Objects (%) [2]: 6% | Population Membrane Permeable-Phenotype (%) [2]: 0% and 5% | Population Mitochondria Different-Phenotype (%) [2]: 40% and 34% | Population Mitotic Cells (%) [2]: 21% and 42% | Population Normal (%) [2]: 93% | Population Pyknosed Nuclei (%) [2]: 22% and 30% | Population Tubulin-Different-Phenotype (%) [2]: 90% and 89% | Total Cell Count [2]: 177 and 219 | Population Apoptotic (%) [3]: 50% and 46% | Population Fragmented Nuclei (%) [3]: 21% and 35% | Population Healthy Nuclei (%) [3]: 64% and 44% | Population Hoechst High Intensity Objects (%) [3]: 3% and 4% | Population Membrane Permeable-Phenotype (%) [3]: 0% and 18% | Population Mitochondria Different-Phenotype (%) [3]: 13% and 11% | Population Mitotic Cells (%) [3]: 50% and 53% | Population Normal (%) [3]: 96% and 95% | Population Pyknosed Nuclei (%) [3]: 13% and 20% | Population Tubulin-Different-Phenotype (%) [3]: 42% and 70% | Total Cell Count [3]: 156 and 166 | Population Apoptotic (%) [4]: 77% and 72% | Population Fragmented Nuclei (%) [4]: 22% and 30% | Population Healthy Nuclei (%) [4]: 62% and 51% | Population Hoechst High Intensity Objects (%) [4]: 3% and 7% | Population Membrane Permeable-Phenotype (%) [4]: 0% and 5% | Population Mitochondria Different-Phenotype (%) [4]: 58% and 32% | Population Mitotic Cells (%) [4]: 22% and 27% | Population Normal (%) [4]: 96% and 92% | Population Pyknosed Nuclei (%) [4]: 14% and 18% | Population Tubulin-Different-Phenotype (%) [4]: 89% and 81% | Total Cell Count [4]: 193 and 237 | Population Apoptotic (%) [5]: 50% and 54% | Population Fragmented Nuclei (%) [5]: 27% and 38% | Population Healthy Nuclei (%) [5]: 63% and 47% | Population Hoechst High Intensity Objects (%) [5]: 4% and 6% | Population Membrane Permeable-Phenotype (%) [5]: 2% and 9% | Population Mitotic Cells (%) [5]: 50% and 45% | Population Normal (%) [5]: 95% and 93% | Population Pyknosed Nuclei (%) [5]: 9% and 14% | Population Tubulin-Different-Phenotype (%) [5]: 46% and 58% | Total Cell Count [5]: 177 and 166 | Population Apoptotic (%) [6]: 85% and 75% | Population Fragmented Nuclei (%) [6]: 22% and 31% | Population Healthy Nuclei (%) [6]: 65% and 59% | Population Hoechst High Intensity Objects (%) [6]: 7% and 3% | Population Membrane Permeable-Phenotype (%) [6]: 0% and 3% | Population Mitochondria Different-Phenotype (%) [6]: 43% and 24% | Population Mitotic Cells (%) [6]: 14% and 25% | Population Normal (%) [6]: 92% and 96% | Population Pyknosed Nuclei (%) [6]: 12% and 8% | Population Tubulin-Different-Phenotype (%) [6]: 92% and 74% | Total Cell Count [6]: 189 and 241

O=C1CSC(=O)N1C(CCc1ccncc1)COc1ccc(-c2cccc([N+](=O)[O-])c2)cc1 (stereo not given)
Population Apoptotic (%) [1]: 15.94% and 18.18% | Population Fragmented Nuclei (%) [1]: 10.47% and 7.01% | Population Healthy Nuclei (%) [1]: 49.42% and 67.29% | Population Hoechst High Intensity Objects (%) [1]: 0% | Population Membrane Permeable-Phenotype (%) [1]: 7.06% and 9.03% | Population Mitochondria Different-Phenotype (%) [1]: 17.65% and 14.58% | Population Mitotic Cells (%) [1]: 84.06% and 81.82% | Population Normal (%) [1]: 100% | Population Pyknosed Nuclei (%) [1]: 40.12% and 25.7% | Population Tubulin-Different-Phenotype (%) [1]: 45.88% and 47.22% | Total Cell Count [1]: 172 and 214 | Population Apoptotic (%) [2]: 20.34% and 45% | Population Fragmented Nuclei (%) [2]: 16.2% and 9.55% | Population Healthy Nuclei (%) [2]: 42.25% and 60.3% | Population Hoechst High Intensity Objects (%) [2]: 0% | Population Membrane Permeable-Phenotype (%) [2]: 16.67% and 33.33% | Population Mitochondria Different-Phenotype (%) [2]: 43.33% and 52.5% | Population Mitotic Cells (%) [2]: 79.66% and 55% | Population Normal (%) [2]: 100% | Population Pyknosed Nuclei (%) [2]: 41.55% and 30.15% | Population Tubulin-Different-Phenotype (%) [2]: 71.67% and 99.17% | Total Cell Count [2]: 142 and 199 | Population Apoptotic (%) [3]: 12.82% and 22.22% | Population Fragmented Nuclei (%) [3]: 15.38% and 8.89% | Population Healthy Nuclei (%) [3]: 63.19% and 75.11% | Population Hoechst High Intensity Objects (%) [3]: 0% | Population Membrane Permeable-Phenotype (%) [3]: 5.22% and 7.69% | Population Mitochondria Different-Phenotype (%) [3]: 13.04% and 14.79% | Population Mitotic Cells (%) [3]: 87.18% and 77.78% | Population Normal (%) [3]: 100% | Population Pyknosed Nuclei (%) [3]: 21.43% and 16% | Population Tubulin-Different-Phenotype (%) [3]: 32.17% and 39.05% | Total Cell Count [3]: 182 and 225 | Population Apoptotic (%) [4]: 30.56% and 30.23% | Population Fragmented Nuclei (%) [4]: 18.75% and 10.08% | Population Healthy Nuclei (%) [4]: 56.25% and 71.85% | Population Hoechst High Intensity Objects (%) [4]: 0% | Population Membrane Permeable-Phenotype (%) [4]: 9.88% and 12.87% | Population Mitochondria Different-Phenotype (%) [4]: 43.21% and 52.05% | Population Mitotic Cells (%) [4]: 69.44% and 69.77% | Population Normal (%) [4]: 100% | Population Pyknosed Nuclei (%) [4]: 25% and 18.07% | Population Tubulin-Different-Phenotype (%) [4]: 86.42% and 97.08% | Total Cell Count [4]: 144 and 238 | Population Apoptotic (%) [5]: 21.43% and 21.21% | Population Fragmented Nuclei (%) [5]: 11.27% and 8.23% | Population Healthy Nuclei (%) [5]: 81.86% and 77.49% | Population Hoechst High Intensity Objects (%) [5]: 0% | Population Membrane Permeable-Phenotype (%) [5]: 1.2% and 3.91% | Population Mitochondria Different-Phenotype (%) [5]: 16.17% and 5.59% | Population Mitotic Cells (%) [5]: 78.57% and 78.79% | Population Normal (%) [5]: 100% | Population Pyknosed Nuclei (%) [5]: 6.86% and 14.29% | Population Tubulin-Different-Phenotype (%) [5]: 25.75% and 37.99% | Total Cell Count [5]: 204 and 231 | Population Fragmented Nuclei (%) [6]: 15.87% and 12.5% | Population Healthy Nuclei (%) [6]: 73.02% and 80.83% | Population Hoechst High Intensity Objects (%) [6]: 0% | Population Membrane Permeable-Phenotype (%) [6]: 13.04% and 19.07% | Population Mitochondria Different-Phenotype (%) [6]: 35.51% and 19.59% | Population Mitotic Cells (%) [6]: 61.9% and 87.5% | Population Normal (%) [6]: 100% | Population Pyknosed Nuclei (%) [6]: 11.11% and 6.67% | Population Tubulin-Different-Phenotype (%) [6]: 84.06% and 98.45% | Total Cell Count [6]: 189 and 240
